Source: PubChem BioAssay
An excerpt weighted towards active compounds, which were near 5.4% of everything screened.
PostGolgi yeast – growth inhibition of a yeast mutant, post-Golgi transport screen; post-Golgi transport phenotypic cell assay; 98,000 compounds, 0.9% hits; AID 739; inhibition, % at 10 µM;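 further: yeast cells grown in 1536-well plates; yeast grown about 18 h at 30C before absorbance read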
PostGolgi ctrl – inhibits growth of the yeast control strain; efflux-deficient yeast background strain, growth absorbance A615, 16 h; inhibition, % at 10 µM; 98,000 compounds, 5% hits; AID 738
tolC growth inh – blocks growth of E. coli BW25113 tolC mutant; AID 573; OD615; growth inhibition, % at 10 µM (by protocol); 65,000 compounds, 2.2% hits;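 active means growth inhibition at or above a cutoff equal to the mean over every tested compound plus 3 SD, cut at about 60% in these data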;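 further: growth measured after 20 h incubation at 37 °C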
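System: E. coli ΔtolC::kan strain BW25113; Buffer or medium: LB broth supplemented with 50 µg/mL kanamycin; Compound: 10 µM final, single dose; Incubation: bacterial growth with compound for 20 h at 37 °C; Signal: A615 absorbance measurement; Evaluation: growth inhibition in percent.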
HePTP inhibitor – inhibitors of human HePTP phosphatase; recombinant HePTP phosphatase activity, OD absorbance; inhibition, % at 20 µM; 110,000 compounds, 0.64% hits; AID 521; in the data active means inhibition above about 50%;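 further: plate controls were vehicle for no effect and reference inhibitor for full effect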
Target sequence (P35236 whole entry, looked up): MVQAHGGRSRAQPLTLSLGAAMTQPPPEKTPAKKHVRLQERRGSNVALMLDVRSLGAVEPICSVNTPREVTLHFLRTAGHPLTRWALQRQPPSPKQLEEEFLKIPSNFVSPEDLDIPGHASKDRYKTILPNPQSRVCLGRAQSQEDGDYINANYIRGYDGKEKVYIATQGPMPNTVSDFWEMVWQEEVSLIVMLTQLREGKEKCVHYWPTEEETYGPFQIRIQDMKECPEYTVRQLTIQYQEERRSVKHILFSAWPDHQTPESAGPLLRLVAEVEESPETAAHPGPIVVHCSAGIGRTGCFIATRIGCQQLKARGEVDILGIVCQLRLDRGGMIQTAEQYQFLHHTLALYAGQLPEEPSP
E coli WT exp – E. coli BW25113 growth inhibition, expanded screen. OD600 absorbance. growth inhibition, % at 100 µM. 98,000 compounds, 0.15% hits;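 active means growth inhibition above about 50% at one test dose, limit read from the data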;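 further: growth measured after 20 h incubation at 37 °C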
PLAP activator – activates human placental alkaline phosphatase; P05187; purified PLAP enzyme, luminescent substrate read-out; active compounds read high; activation fold at 20 µM; 96,000 compounds, 1.2% hits; AID 696; in the data active means activation fold above about 2
Starred values were filed as active, the others as inactive. Unless noted, no stated cut-off is given here; in the data, active means inhibition above about 30%; inactive means the rest.

For CCOC(=O)Nc1sc2nc(C)cc(C)c2c1-n1cccc1 the results were PostGolgi yeast 9, PostGolgi ctrl 41*, E coli WT exp -20 and PLAP activator 1.
Screening COCc1c(-c2ccccc2)c2cc([N+](=O)[O-])ccc2n1C returned HePTP inhibitor -4.
For CCOc1ccc2c(c1)n(CO)c(=S)n2CO the results were PostGolgi yeast -6, PostGolgi ctrl 20, tolC growth inh -1, HePTP inhibitor 1, E coli WT exp 10 and PLAP activator 2.3*.
Screening CCn1cnc2sc(C(=O)N(Cc3ccc(N(C)C)cc3)Cc3ccco3)c(C)c2c1=O returned PostGolgi yeast 12, PostGolgi ctrl 39*, tolC growth inh 5, HePTP inhibitor 9, E coli WT exp -8 and PLAP activator 1.5.
For CCCCCSc1nnc(-c2cc(Br)ccc2N)c(=O)[nH]1 the results were PostGolgi yeast 1, PostGolgi ctrl 11, tolC growth inh 100*, HePTP inhibitor 4, E coli WT exp 5 and PLAP activator 1.1.
For CC1(C)CC(=O)C2=C(C1)Oc1ncn(CCO)c(=N)c1C2c1ccccc1 (stereo not drawn) the results were PostGolgi yeast 1, PostGolgi ctrl 31*, tolC growth inh -17, HePTP inhibitor 5, E coli WT exp -14 and PLAP activator 1.5.
Screening COC(=O)C1=C(N)Oc2cc(C)n(CC3CCCO3)c(=O)c2C1c1ccc(Cl)c(Cl)c1 (stereo not drawn) returned PostGolgi yeast 0, PostGolgi ctrl 14, E coli WT exp -4 and PLAP activator 1.8.
Cn1ccnc1SCc1ccc([N+](=O)[O-])cc1 was read as PostGolgi yeast 3, PostGolgi ctrl 2, E coli WT exp 8 and PLAP activator 1.2.
Cc1ccc(OCC(=O)Oc2ccc(C(=O)c3ccccc3)cc2C)c(C)c1 was read as HePTP inhibitor 104*.
Screening Cc1ccc2oc(-c3ccc(NC(=O)c4cccnc4)cc3O)nc2c1 returned HePTP inhibitor 0.
For O=C(Cn1c2c(c(-c3ccccc3)cc1=O)CCCC2)N1CCCCCC1 the results were tolC growth inh 100* and HePTP inhibitor 2.
`CCOC(=O)C(=Cc1cc(OC)c(OC)cc1Br)C(=O)OCC` gave HePTP inhibitor 3.
For COc1ccccc1Cc1nc(-c2ccc(Br)o2)no1 the results were PostGolgi yeast -10, PostGolgi ctrl 2, tolC growth inh 61*, HePTP inhibitor -1, E coli WT exp 6 and PLAP activator 1.
For c1ccc(Cn2nnnc2C(c2ccncc2)N2CCOCC2)cc1 (stereo not drawn) the results were PostGolgi yeast 6, PostGolgi ctrl -2, tolC growth inh -7, HePTP inhibitor -3, E coli WT exp -3 and PLAP activator 0.9.
Screening CCOC(=O)/C(=N/Nc1ccc(Cl)cc1)S(=O)(=O)c1ccccc1 returned PostGolgi yeast 9, PostGolgi ctrl 22, E coli WT exp -3 and PLAP activator 0.9.
For Cc1ccc(OCC(=O)NCc2ccc(F)cc2)c(C)c1 the results were HePTP inhibitor -10.
Cc1ccccc1N(CC(=O)NCC1CCCO1)C(=O)C1(C)CC(=O)N=C2C=CC=CN21 (stereo not drawn) was read as PostGolgi yeast -5, PostGolgi ctrl 3, tolC growth inh -9, HePTP inhibitor 0, E coli WT exp -3 and PLAP activator 1.
`COc1ccc(NS(=O)(=O)c2cccc(C(=O)OCC(=O)Nc3cc(C)on3)c2)cc1` gave PostGolgi yeast -20, PostGolgi ctrl 42*, E coli WT exp -5 and PLAP activator 1.1.
CCOC(=O)C1=C(C)NC(=O)NC1c1ccc(OC)cc1 (stereo not drawn) was read as HePTP inhibitor 6.
CCCCOc1ccc(NC2=NC3(CCCCC3)N=C(N)N2)cc1 was read as PostGolgi yeast -3, PostGolgi ctrl 30, tolC growth inh 99*, HePTP inhibitor -4 and E coli WT exp 59*.
`Clc1ccc(OCc2nn3c(-c4ccncc4)nnc3s2)cc1` gave PostGolgi yeast 5, PostGolgi ctrl 24, tolC growth inh -5, HePTP inhibitor 5, E coli WT exp -5 and PLAP activator 1.1.
`CCN(c1ccccc1)S(=O)(=O)c1ccc(OC)cc1` gave HePTP inhibitor 1.
Screening FC(F)(F)c1ccc(N2CCOCC2)c(Nc2nc3ccccc3n3cnnc23)c1 returned PostGolgi yeast 7, PostGolgi ctrl 52*, tolC growth inh -4, HePTP inhibitor 2, E coli WT exp 5 and PLAP activator 1.3.
Screening c1ccc(CN(Cc2ccco2)C(c2ccncc2)c2nnnn2C2CCCC2)cc1 (stereo not drawn) returned PostGolgi yeast 1, PostGolgi ctrl 21, tolC growth inh 64*, HePTP inhibitor 10, E coli WT exp -6 and PLAP activator 1.3.
CCOC(=O)c1ccc(NS(=O)(=O)c2cc(-c3nnnn3C)ccc2OC)cc1 was read as HePTP inhibitor 3.
`CCn1c(C(=O)N2CCC(C(=O)NCCCSC3CCCCC3)CC2)cc2sccc21` gave PostGolgi yeast -1, PostGolgi ctrl 20, tolC growth inh 84*, HePTP inhibitor 5, E coli WT exp -27 and PLAP activator 1.7.
CCn1c(Sc2ccc(N)cc2Cl)nc2ccccc21 was read as PostGolgi yeast 3, PostGolgi ctrl 46*, tolC growth inh 23, HePTP inhibitor 5, E coli WT exp 11 and PLAP activator 0.9.
For COCCNC(=O)Cn1c(=O)n(Cc2ccco2)c(=O)c2ccccc21 the results were PostGolgi yeast 9, PostGolgi ctrl 19, E coli WT exp 2 and PLAP activator 1.3.
Screening O=C(OCC(=O)N1CCN(C(=O)c2ccco2)CC1)c1cn(-c2ccccc2)nc1-c1ccccc1 returned PostGolgi yeast 48*, PostGolgi ctrl 101*, tolC growth inh 10, HePTP inhibitor 6, E coli WT exp -5 and PLAP activator 1.6.
Screening CC(=O)NCCn1c(SCc2ccc(C)cc2)nc2ccccc2c1=O returned PostGolgi yeast 3, PostGolgi ctrl 34*, E coli WT exp -9 and PLAP activator 1.4.
`NC(=O)c1ccc(C(F)(F)F)n(Cc2c(Cl)cccc2Cl)c1=O` gave PostGolgi yeast 7, PostGolgi ctrl 34*, E coli WT exp -9 and PLAP activator 1.
For CCOCCCNc1nc2c(c(=O)n(C)c(=O)n2C)n1CCCc1ccccc1 the results were PostGolgi yeast -12, PostGolgi ctrl 33*, tolC growth inh 1, HePTP inhibitor 1, E coli WT exp -1 and PLAP activator 1.4.
For CC(=O)Nc1ccc(NC(=S)NC(NC(=O)c2ccc(C)cc2)C(Cl)(Cl)Cl)cc1 (stereo not drawn) the results were HePTP inhibitor 3.
`Cc1ccc(-c2nn(Cc3ccccc3)cc2/C=C/C(=O)O)cc1C` gave PostGolgi yeast -5, PostGolgi ctrl -5, E coli WT exp -1 and PLAP activator 1.5.
